Screening results deposited in PubChem by Broad Institute.
A selection: hits, their analogues and other compounds. The true share with any hit is near 3.1%.
Cneo AK release: causes C. neoformans cell lysis. adenylate kinase release luminescence, 4 h; normalised: neutral wells 0, clomiphene wells 100. lysis activity, % at 15 µM. hit rate 0.2% among 360,000. AID 651654;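 active = mean lysis activity across replicates of at least 80%, whatever share of replicates individually reach that level; inactive = mean lysis activity below 80%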
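read-out = cell lysis signal | test system = log-phase Cryptococcus neoformans yeast cells | input = cells at 5 × 10^6 per mL | medium = fresh YPD growth medium | signal = luminescent adenylate kinase detection reagent | timing = 4 h at 37 °C static, read 1 h later | dosing = single dose | controls = Clomiphene as positive lysis control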
CFTR F508del cor: CFTR F508del correction in bronchial cells. CFBE cells, YFP halide quenching; stimulated with forskolin plus potentiator P3; % fluorescence drop versus neutral controls. activity (quench increase), % at 7.58 µM. hit rate 0.36% among 350,000. AID 720511;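 active = mean added fluorescence quench of at least 8% versus neutral control, with both replicates also reaching 8%; inconclusive = only one of the mean or replicate conditions met; inactive = mean below 8% and not both replicates reaching 8%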;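 also: cells transiently co-express mutant CFTR-F508del with the halide-sensitive YFP; corrector assay measuring rescue of mutant channel to the surface after 24 h compound exposure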
Env fusion inh: HIV envelope-mediated fusion inhibition; HeLa-JRFL Env/CEM21 cell fusion, luciferase; inhibition, % at 12.3 µM; hit rate 1.1% among 360,000; AID 651610;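 active = mean replicate inhibition score of at least 50 and every replicate individually at or above 50; inconclusive = only one of the two criteria met; inactive = mean below 50 and not all replicates reaching 50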;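 also: 0% = plate neutral controls and 100% = maraviroc near 300 nM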
GSIS activator: primary screen for activators of insulin secretion dependent on glucose, INS-1E cells, GLuc reporter luminescence. INS-1E GLuc reporter insulin secretion, 2-3 h. activation, % at 16.6 µM. hit rate 0.61% among 370,000. AID 743287;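 active = lowest replicate activation of at least 40%, so every replicate reaches that level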;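 also: 0% = median of neutral control wells and 100% = median of IBMX positive control wells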
miR-122 sensor: miR-122 inhibition in Huh7 cells; Huh7 miR-122 Renilla luciferase sensor, 48 h; neutral wells = 0, positive control = 100; activation (reporter increase), % at 12.5 µM; hit rate 0.3% among 340,000;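 active = mean replicate activation score at least 90 and every replicate individually at or above 90; inconclusive = only one of the two criteria met; inactive = neither criterion met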;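 also: higher luciferase means less miR-122 activity so hits act as miR-122 inhibitors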
Ecoli rRNA inh: inhibits bacterial ribosomal RNA function over humanized ribosomes | AID 720706 | GFP signal change (wild-type ribosome), % (concentration not given with the values) | E. coli WT GFP vs humanized-ribosome RFP mutants, fluorescence, 24 h; active compounds read low; DMSO median 0, no signal -100 | hit rate 1.6% among 350,000;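 active = significant combined selectivity score with lowered wild-type GFP, culture density cut under 30%, mutant RFP and density less affected; inactive = any of these conditions unmet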
* marks the source's active call; other numbers are inactive results; u = inconclusive; x = no result given; ! = not confirmed by another sample; [ ] = dose if it differs, or a comment.

SMILES	Cneo AK release	CFTR F508del cor	Env fusion inh	GSIS activator	miR-122 sensor	Ecoli rRNA inh
CCNC(=O)Nc1ccc2c(c1)C(=O)N(C)[C@H]1CC[C@H](CC(=O)NCc3ccccc3F)O[C@H]1CO2	-4	-1	15[16.7 µM]	4	-33[16.7 µM]	-1
O=C(O)CCNc1ccc(NCCC(=O)O)c2c1C(=O)c1ccccc1C2=O	x	1	22	-6	x	-5
COc1ccc(CCNC(=S)NCCc2c[nH]c3ccccc23)cc1	x	0	-4	-43	x	-33*
Cc1ccc(N(C)S(=O)(=O)c2cccc(C(=O)N(C)Cc3cnn(-c4ccccc4)c3)c2)cc1	0	-1	63*	-40	-3	-19
O=C(c1ccc(Br)cc1)c1cn[nH]c1-c1ccccc1O	x	-5	-7	-1	x	0
C[C@@H]1CN([C@H](C)CO)C(=O)c2cc(NC(=O)c3ccncc3)ccc2O[C@H]1CN(C)S(C)(=O)=O	-5	2	0[16.7 µM]	16	-8[16.7 µM]	5
COc1cc(/C=C/C(=O)c2ccc3c(c2)OCO3)cc(Cl)c1O	0	9.7*	-5	-15	0	-5
COc1ccc(C2C(C(N)=O)=C(C)Nc3nc(-c4cccc(Cl)c4)nn32)cc1OC (stereo not given)	1	x	58*	x	-9	x
CSC1SCC2C(=O)N(C)C(C(C)C)C(=O)OCC(NC(=O)c3cnc4ccccc4n3)C(=O)NC(C)C(=O)N(C)C1C(=O)N(C)C(C(C)C)C(=O)OCC(NC(=O)c1cnc3ccccc3n1)C(=O)NC(C)C(=O)N2C (stereo not given)	x	-3	84*	0	7	-41
CC(C)c1ccc(-n2nnnc2SCC(=O)NC2CC2)cc1	-2	-4	64*	-2	0	1
O=C1[C@@H](Cc2ccc(F)cc2)CCn2cc(nn2)COC[C@H]2CCCN12	x	x	x	10	x	3
O=C(NCc1cccc(F)c1)[C@H]1[C@H](CO)[C@H]2Cn3c(ccc(-c4ccncc4)c3=O)[C@@H]1N2CC1CC1	9	3	x	1	-4[16.7 µM]	2
O=C(Cc1nc2ccccc2[nH]1)c1cccc([N+](=O)[O-])c1	x	2	73*	15	9	10
Cc1csc2c(=O)sc(NC(=O)c3ccco3)nc12	-2	-2	-10	17	117*	-3
CCCNC(=O)N(C)C[C@@H]1Oc2ncc(C#CCc3ccccc3)cc2C(=O)N([C@H](C)CO)C[C@H]1C	2	0	13[16.7 µM]	-18	-2[16.7 µM]	-1
O=C(Nc1nnc(-c2ccccc2SCc2ccccc2F)s1)Nc1ccccc1F	-3	x	x	61*	15	x
CCc1nc(NCc2ccco2)c2oc3ccccc3c2n1	10	x	x	x	-4	x
CN(C[C@H]1N[C@@H](CO)[C@H]1c1ccc(-c2cccc(F)c2)cc1)S(C)(=O)=O	99*	-5	x	7	u	0
COc1cc(Br)cc(/C=N/N(CCO)C2=NS(=O)(=O)c3ccccc32)c1OC	0	-1	0	6	9	-22*
CCOC(=O)C1=C(N)Oc2cc(O)ccc2C1c1ccc([N+](=O)[O-])cc1 (stereo not given)	x	-2	17	-28	x	-44*
CCOC(=O)C1=C(COC(=O)Cc2ccccc2F)NC(=O)NC1C (stereo not given)	-1	0	-23	42*	x	5
CN1CCC=C(C(=O)N2c3ccccc3Sc3ccc(Cl)cc32)C1	x	x	14	-6	x	-22*
CCCNC(=O)c1ccccc1NC(=O)c1ccccc1N(C)S(=O)(=O)c1ccccc1	0	x	72*	7	-3	x
CN(CC(=O)Nc1ccc(Cl)c(C(F)(F)F)c1)C(=O)CCN1C(=O)C2CCCCC2C1=O (stereo not given)	0	10*	16	-40	-1	-22
O=C(C[C@@H]1CC[C@H]2[C@@H](COC[C@@H](O)CN2S(=O)(=O)c2ccc(F)cc2)O1)NCC1CC1	3	1	x	12	-6[16.7 µM]	6
SMILES	Cneo AK release	CFTR F508del cor	Env fusion inh	GSIS activator	miR-122 sensor	Ecoli rRNA inh
CN(C)C(=O)C[C@@H]1C[C@@H]2c3cc(NC(=O)CC4CC4)ccc3O[C@@H]2[C@H](CO)O1	1	-2	3[16.7 µM]	14	6[16.7 µM]	4
COc1ccccc1CNC(=O)C[C@@H]1C[C@@H]2c3cc(NC(=O)c4ccc5c(c4)OCO5)ccc3O[C@@H]2[C@H](CO)O1	-16	1	3[16.7 µM]	16	-5[16.7 µM]	-7
CC(=NNC(=O)c1ccncc1)c1ccc2ccccc2c1O	x	25*	39	-15	1	-5
CCSc1ccc(C(=O)Nc2ccc(Br)cn2)cc1[N+](=O)[O-]	x	2	-14	-1	x	11
O=[N+]([O-])c1cccc(-c2nnc3cccc(Cl)n23)c1	-2	2	-22	52	-10	0
CO[C@H]1CN(C)C(=O)c2cc(NC(=O)C3CCC3)ccc2OC[C@@H](C)N(Cc2ccccn2)C[C@H]1C	x	-4	2[16.7 µM]	5	x	0
Cn1c(N)c(C(=O)COC(=O)c2cc(S(=O)(=O)N3CCCCC3)ccc2Cl)c(=O)n(C)c1=O	x	1	19	19	x	-26
C[C@@H]1CN([C@H](C)CO)C(=O)c2cc(NC(=O)c3ccncc3)ccc2O[C@H]1CN(C)Cc1ccc2c(c1)OCO2	-3	2	-3[16.7 µM]	1	3[16.7 µM]	3
C[C@H]1CCCCO[C@H](CN(C)C(=O)Nc2cccc3ccccc23)[C@@H](C)CN([C@@H](C)CO)C(=O)c2cc(NC(=O)c3ccncc3)ccc2O1	0	2	14[16.7 µM]	-2	-8[16.7 µM]	-1
COc1ccc(NC(=O)C2=CC(c3cccs3)=NS(=O)(=O)N2C)cc1	1	-4	89*	x	0	-1
C[C@H]1CN([C@@H](C)CO)C(=O)c2cccc(NC(=O)c3cnccn3)c2O[C@H]1CN(C)CC1CC1	9	-1	7[16.7 µM]	14	6[16.7 µM]	1
COc1cccc(-c2cnc3c(c2)C(=O)N([C@H](C)CO)C[C@@H](C)[C@H](CN(C)Cc2ccc(C(=O)O)cc2)O3)c1	1	1	4[16.7 µM]	3	-2[16.7 µM]	4
C[C@@H]1CCCCO[C@@H](CN(C)C(=O)c2ccncc2)[C@H](C)CN([C@H](C)CO)C(=O)c2cc(NC(=O)Cc3ccccc3)ccc2O1	0	1	15[16.7 µM]	-2	6[16.7 µM]	2
O=C(Cn1c(C(=O)NCC2CCCO2)cc2sccc21)c1ccccc1 (stereo not given)	-1	1	x	x	-20	x
Cc1cccc(OCCNC(=O)c2ccc(Cl)c(S(=O)(=O)NCc3cccnc3)c2)c1	0	14*	x	x	69	-9
COCCCNc1ncnc2ccc(C)cc12	-8	x	-45	x	3	x
COc1ccc(CN(CCN2CCOCC2)C(=O)c2c(F)cccc2F)cc1OC	0	-2	x	31	-4	9
O=C(CN1C(=O)c2ccccc2S1(=O)=O)c1ccc2c(c1)OCCCO2	-14	-2	91*	-6	1	-8
CCNc1nc(C)nc2c1oc1ccccc12	10	x	4	67*	-1	x
C=C[C@H](OC)[C@@H](OC(=O)Nc1ccc(SC)cc1)c1ccc(OCCO)cc1	-1	0	12[16.7 µM]	x	x	x
